Experimental data from ChEMBL document CHEMBL1921671, “Benzisothiazolinone as a useful template for the design of new monoacylglycerol lipase inhibitors: investigation of the target residues and comparison with octhilinone” (Bioorg Med Chem Lett, 2011).
Changes are numbered by the printed parent chain. The source made the active and inactive calls. No cut-off for these calls is given here.

How the values were obtained:
Homo sapiens [1] = species: Homo sapiens; test: Selectivity ratio of IC50 for human recombinant FAAH to IC50 for human recombinant MAGL by liquid scintillation counting
Monoglyceride lipase [2] = target: T1, Monoglyceride lipase (Homo sapiens, UniProt Q99685); test: Inhibition of human recombinant MAGL assessed as [3H]oleoylglycerol hydrolysis after 10 mins by liquid scintillation counting
T1 sequence (Q99685 whole entry): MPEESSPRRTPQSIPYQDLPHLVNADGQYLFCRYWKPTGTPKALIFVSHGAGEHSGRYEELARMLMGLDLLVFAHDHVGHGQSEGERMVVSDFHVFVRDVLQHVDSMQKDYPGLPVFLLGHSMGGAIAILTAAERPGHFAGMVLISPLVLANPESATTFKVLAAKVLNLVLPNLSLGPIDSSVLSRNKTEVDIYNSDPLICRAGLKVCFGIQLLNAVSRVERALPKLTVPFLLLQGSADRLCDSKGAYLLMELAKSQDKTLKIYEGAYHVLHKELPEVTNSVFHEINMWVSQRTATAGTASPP
How it was run: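 Purified recombinant human MAGL, 5 ng, in 50 mM Tris pH 8.0 with 0.1% BSA, preincubated with […]. Substrate [3H]-2-oleoylglycerol at 10 µM final in Tris pH 8.0 with 0.6% BSA. Reaction run 10 min at 37 °C and stopped with ice-cold 1:1 methanol/chloroform, then centrifuged. Aqueous-phase radioactivity counted by liquid scintillation; no-enzyme blanks subtracted.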

[3] = target: T2, Fatty-acid amide hydrolase 1 (Homo sapiens, UniProt O00519); test: Inhibition of human recombinant FAAH assessed as conversion of [3H]AEA to [3H]ethanolamine after 10 mins by liquid scintillation counting
T2 sequence (O00519 whole entry): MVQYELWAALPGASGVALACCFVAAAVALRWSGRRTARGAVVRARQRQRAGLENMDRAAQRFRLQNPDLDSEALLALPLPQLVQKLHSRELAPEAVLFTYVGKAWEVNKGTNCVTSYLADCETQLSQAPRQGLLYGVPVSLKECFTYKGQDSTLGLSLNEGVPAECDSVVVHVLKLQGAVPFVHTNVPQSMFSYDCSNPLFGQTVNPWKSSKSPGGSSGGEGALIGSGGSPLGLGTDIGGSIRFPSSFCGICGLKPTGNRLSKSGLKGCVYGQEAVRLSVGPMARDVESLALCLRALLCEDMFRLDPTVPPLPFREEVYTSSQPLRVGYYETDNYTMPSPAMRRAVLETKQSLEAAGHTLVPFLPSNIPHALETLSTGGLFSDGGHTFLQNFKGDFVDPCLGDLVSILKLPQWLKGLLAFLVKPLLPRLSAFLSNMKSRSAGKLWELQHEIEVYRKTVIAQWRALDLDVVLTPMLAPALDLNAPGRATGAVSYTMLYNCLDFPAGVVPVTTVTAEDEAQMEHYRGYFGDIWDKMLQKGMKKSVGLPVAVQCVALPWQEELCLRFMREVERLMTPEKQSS

[4] = target: T3, Fatty-acid amide hydrolase 1 (Homo sapiens) (UniProt O00519); test: Inhibition of human recombinant FAAH assessed as conversion of [3H]AEA to [3H]ethanolamine at 1 mM after 10 mins by liquid scintillation counting
T3 sequence (whole entry): T2 sequence (O00519 whole entry)

[5] = target: T4, Monoglyceride lipase (Homo sapiens) (UniProt Q99685); test: Inhibition of human recombinant MAGL assessed as [3H]oleoylglycerol hydrolysis at 1 mM after 10 mins by liquid scintillation counting
T4 sequence (whole entry): T1 sequence (Q99685 whole entry)
How it was run: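 Single-concentration test at 10^-3 M against purified recombinant human MAGL, 5 ng. Inhibitor preincubated 10 min at 37 °C. [3H]-2-oleoylglycerol at 10 µM final hydrolysed 10 min at 37 °C in 50 mM Tris pH 8.0 with BSA. Reaction quenched with cold methanol/chloroform. Aqueous-layer radioactivity read by scintillation, blanks subtracted, and result expressed as % inhibition.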

[6] = test system: T5, Monoglyceride lipase (Homo sapiens), Q99685 [C242A]; test: Inhibition of human MAGL C242A mutant
T5 sequence (whole entry): T1 sequence (Q99685 whole entry) with C242A

[7] = target: T4, Monoglyceride lipase (Homo sapiens); test: Inhibition of human recombinant MAGL assessed as [3H]oleoylglycerol hydrolysis preincubated for 10 mins at 37 degC by liquid scintillation counting
How it was run: (§1)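 Purified recombinant human MAGL (5 ng; 50 mM Tris pH 8.0, 0.1% BSA) preincubated with inhibitor at the line's time and temperature. Then incubated 10 min at 37 °C with 2-OG (10 µM final; [3H]-2-OG 50,000 dpm; Tris pH 8.0 with 0.6% BSA). Stopped with ice-cold methanol:chloroform 1:1 and centrifuged. Aqueous-phase radioactivity counted by liquid scintillation. No-enzyme blanks subtracted.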

Homo sapiens [8] = species: Homo sapiens; test: Selectivity ratio of IC50 for human recombinant FAAH to IC50 for human recombinant MAGL by liquid scintillation counting of radiolabeled 2-OG hydrolysis
[9] = test system: T6, Monoglyceride lipase (Homo sapiens), Q99685 [C208A]; test: Inhibition of human MAGL C208A mutant
T6 sequence (whole entry): T1 sequence (Q99685 whole entry) with C208A

[10] = target: T4, Monoglyceride lipase (Homo sapiens); test: Inhibition of human recombinant MAGL assessed as inhibition of [3H]oleoylglycerol hydrolysis preincubated for 30 mins at room temperature by liquid scintillation counting; how it was run: as §1
[11] = target: T4, Monoglyceride lipase (Homo sapiens); test: Inhibition of human recombinant MAGL assessed as [3H]oleoylglycerol hydrolysis preincubated for 10 mins at room temperature by liquid scintillation counting; how it was run: as §1
[12] = test system: T7, Monoglyceride lipase (Homo sapiens), Q99685 [C201A,C208A,C242A]; test: Inhibition of human MAGL C201A/C208A/C242A mutant
T7 sequence (whole entry): T1 sequence (Q99685 whole entry) with C201A, C208A, C242A

[13] = target: T4, Monoglyceride lipase (Homo sapiens); test: Inhibition of human recombinant MAGL assessed as [3H]oleoylglycerol hydrolysis at 10^-5 M preincubated for 5 mins measured after 15 mins by liquid scintillation counting in the presence of dithiothreitol
[14] = test system: T8, Monoglyceride lipase (Homo sapiens), Q99685 [C201A]; test: Inhibition of human MAGL C201A mutant
T8 sequence (whole entry): T1 sequence (Q99685 whole entry) with C201A

[15] = target: T4, Monoglyceride lipase (Homo sapiens); test: Inhibition of human recombinant MAGL assessed as [3H]oleoylglycerol hydrolysis preincubated for 30 mins at 37 degC by liquid scintillation counting; how it was run: as §1
[16] = Selectivity ratio of IC50 for rat MAGL to IC50 for human MAGL
Monoglyceride lipase [17] = target: T1, Monoglyceride lipase; test: Inhibition of human recombinant MAGL assessed as inhibition of 2-oleoylglycerol hydrolysis preincubated for 10 mins by LC/MS analysis
Monoglyceride lipase [18] = target: T9, Monoglyceride lipase (Rattus norvegicus, UniProt Q8R431); test: Inhibition of rat recombinant N-terminal his-tagged MAGL expressed in Escherichia coli DH5alpha assessed as 2-oleoylglycerol hydrolysis after 10 mins by LC/MS analysis
T9 sequence (Q8R431 whole entry): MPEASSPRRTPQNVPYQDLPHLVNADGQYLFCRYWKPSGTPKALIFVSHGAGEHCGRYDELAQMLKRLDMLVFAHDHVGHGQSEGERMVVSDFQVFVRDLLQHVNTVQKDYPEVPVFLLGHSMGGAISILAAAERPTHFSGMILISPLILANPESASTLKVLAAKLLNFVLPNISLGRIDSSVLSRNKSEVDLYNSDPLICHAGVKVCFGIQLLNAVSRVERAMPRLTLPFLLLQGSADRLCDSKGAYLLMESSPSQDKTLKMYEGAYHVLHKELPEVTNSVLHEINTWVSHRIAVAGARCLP

| Ratio IC50 (Homo sapiens [1]) | IC50 (Monoglyceride lipase [2]) [nM] | IC50 [3] [µM] | inhibition [4] | inhibition [5] | SMILES | other results |
| --- | --- | --- | --- | --- | --- | --- |
| 73 | 410 | 30 |  |  | O=c1c2ccccc2sn1Cc1ccc(-c2ccccc2)cc1 |  |
| 0.16 | 275000 | 44.7 |  |  | CCCCCCCCn1oc2ccccc2c1=O |  |
|  |  |  | inactive | inactive | CCCCCCCCN1C(=O)c2ccccc2C1=O |  |
|  |  |  | 50% | inactive | c1ccc(-c2ccc(COc3nsc4ccccc34)cc2)cc1 |  |
|  |  |  | inactive | inactive | CCCCCCCCN1Cc2ccccc2C1=O |  |
|  |  | 129 |  | 26% | CCCCCCCCn1c(=O)oc2ccccc21 |  |
|  |  | 309 |  | 72% | CCCCCCCCn1c(=O)sc2ccccc21 |  |
| 21.2 | 1660 | 35.2 |  |  | CCCCCCCCn1sc2ccccc2c1=O | inhibition [6]: inactive; IC50 (Monoglyceride lipase [18]): 59 nM; inhibition [7]: Active; Ratio IC50 (Homo sapiens [8]): 53; inhibition [9]: Active; inhibition [10]: Active; inhibition [11]: Active; IC50 (Monoglyceride lipase [17]): 660 nM; inhibition [12]: inactive; inhibition [13]: inactive; inhibition [14]: inactive; inhibition [15]: Active; Ratio IC50 [16]: 11 |
| 0.47 | 67900 | 31.6 |  |  | CCCCCCCCOc1noc2ccccc12 |  |
|  |  |  | 43% | 55% | CCCCCCCCOc1nsc2ccccc12 |  |

| SMILES | Ratio IC50 (Homo sapiens [1]) | IC50 (Monoglyceride lipase [2]) [nM] | IC50 [3] [µM] | inhibition [4] | inhibition [5] | other results |
| --- | --- | --- | --- | --- | --- | --- |
| CCCCCCCCN1SCCC1=O | 17.3 |  |  |  |  | inhibition [6]: inactive; inhibition [7]: Active; Ratio IC50 (Homo sapiens [8]): 53; inhibition [9]: inactive; inhibition [10]: Active; inhibition [11]: Active; inhibition [12]: inactive; inhibition [13]: inactive; inhibition [14]: inactive; inhibition [15]: Active; Ratio IC50 [16]: 1.5 |
| CCCCCCCCn1sccc1=O [OCTHILINONE] |  | 1090 | 18.9 |  |  | IC50 (Monoglyceride lipase [17]): 140 nM |
